Results as given in ChEMBL document CHEMBL2311271 (Eur J Med Chem, 2013).

Legend:
Format in all cases: functional, cell-based
MCF7 = experiment: Cytotoxicity against human MCF7 cells by MTT assay
How it was run: (§1)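 Cells grown in RPMI-1640 with 10% fetal calf serum plus penicillin and streptomycin, 37 °C, 5% CO₂. Compounds in DMSO, final ≤2% (v/v), tested in 96-well cultures with MTT staining. IC₅₀ = concentration cutting optical density 50% versus untreated cells; three replicate wells per point; mean of three independent determinations.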

HepG2 = experiment: Cytotoxicity against human HepG2 cells by MTT assay; how it was run: as §1
Bel-7402 = experiment: Cytotoxicity against human Bel7402 cells by MTT assay; how it was run: as §1
BGC-823 = experiment: Cytotoxicity against human BGC823 cells by MTT assay; how it was run: as §1
HeLa = experiment: Cytotoxicity against human HeLa cells by MTT assay; how it was run: as §1
KB = experiment: Cytotoxicity against human KB cells by MTT assay; how it was run: as §1
[1] = Cytotoxicity against human Blu-87 cells by MTT assay; how it was run: as §1
769-P = experiment: Cytotoxicity against human 769-P cells by MTT assay; how it was run: as §1
SCaBER = experiment: Cytotoxicity against human SCaBER cells by MTT assay; how it was run: as §1
HT-29 = experiment: Cytotoxicity against human HT-29 cells by MTT assay; how it was run: as §1
786-0 = experiment: Cytotoxicity against human 786-0 cells by MTT assay; how it was run: as §1
A-375 = experiment: Cytotoxicity against human A375 cells by MTT assay; how it was run: as §1
A549 = experiment: Cytotoxicity against human A549 cells by MTT assay; how it was run: as §1
U-251 = experiment: Cytotoxicity against human U251 cells by MTT assay; how it was run: as §1
OS-RC-2 = experiment: Cytotoxicity against human OS-RC2 cells by MTT assay; how it was run: as §1
CWR22R = experiment: Cytotoxicity against human 22Rv1 cells by MTT assay; how it was run: as §1

Row | Compound | IC50 (MCF7) [µM] | IC50 (HepG2) [µM] | IC50 (Bel-7402) [µM] | IC50 (BGC-823) [µM] | IC50 (HeLa) [µM] | IC50 (KB) [µM] | IC50 [1] [µM] | IC50 (769-P) [µM] | IC50 (SCaBER) [µM] | IC50 (HT-29) [µM] | IC50 (786-0) [µM] | IC50 (A-375) [µM] | IC50 (A549) [µM] | IC50 (U-251) [µM] | IC50 (OS-RC-2) [µM] | IC50 (CWR22R) [µM]
1 | CCCCCCCCCCOc1ccc2c3ccnc(C)c3n(CC(C)C)c2c1 | > 100 | > 100 | > 100 | 74.1 | 2 |  |  |  |  |  |  |  |  |  |  | 
2 | CCn1c2cc(OCc3ccccc3)ccc2c2ccnc(C)c21 | > 100 | 15.5 | > 100 | 17.2 | > 100 |  |  |  |  |  |  |  |  |  |  | 
3 | Cc1nccc2c3ccc(OCC(C)C)cc3n(CCCc3ccccc3)c12 | > 100 | 12.9 | 39.3 | 23 | > 100 |  |  |  |  |  |  |  |  |  |  | 
4 | CCCCCCCCOc1ccc2c3ccnc(C)c3n(CCCc3ccccc3)c2c1 |  | > 100 |  |  | > 100 |  |  |  |  |  |  |  |  |  |  | 
5 | CCCCn1c2cc(OCc3ccccc3)ccc2c2ccnc(C)c21 | 16.9 | 17.8 | > 100 | 17.2 | 47 | 45 | 32.7 | 17.1 | 39.7 | 26.8 | 10.1 | 28.6 | 18.1 |  |  | 
6 | CCCCn1c2cc(OC(CC)CC)ccc2c2ccnc(C)c21 | 5.4 | 15.6 | 21.5 | 16.7 | 28.2 | 19.8 | 16 | 22.2 | 43.8 | 25.1 | 13.4 | 18.8 | 21 | 25.1 | 26.9 | 
7 | CCCCn1c2cc(OCCCc3ccccc3)ccc2c2ccnc(C)c21 | 16 | 15.6 | > 100 | 13.8 | 24.7 | 41.6 | 26.9 | 21.3 | 20.3 | 51.2 | 12.9 | 21.5 | 28.1 | 29.9 |  | 40.5
8 | CCn1c2cc(OC(C)C)ccc2c2ccnc(C)c21 | > 100 | 52.6 | 43.6 | 59.7 | 27.6 |  |  |  |  |  |  |  |  |  |  | 
9 | CCCCCCCCOc1ccc2c3cc[n+](Cc4ccccc4)c(C)c3n(CCCc3ccccc3)c2c1 |  |  |  |  |  | < 1.5 | 1.9 | 1.8 | 6.1 | 3.4 | < 1.5 | < 1.5 | 1.6 | 2.9 | 1.7 | < 1.5
10 | CCn1c2cc(OCc3c(F)c(F)c(F)c(F)c3F)ccc2c2ccnc(C)c21 | > 100 | > 100 | > 100 | > 100 | > 100 |  |  |  |  |  |  |  |  |  |  | 
11 | CCCCOc1ccc2c3cc[n+](Cc4ccccc4)c(C)c3n(CC)c2c1 | 5.9 | 10 | 2.9 | 10.9 | 2.4 | < 1.7 | 22.9 | 4.6 | 21.8 | 6.4 | 7.8 | 6.9 | 13 | 14.2 | 8.8 | 
12 | CC(C)=CCOc1ccc2c3ccnc(C)c3n(CCCc3ccccc3)c2c1 | > 100 | 21.1 | 24.7 | 32.3 | > 100 |  |  |  |  |  |  |  |  |  |  | 
13 | CCCCCCCCCCOc1ccc2c3ccnc(C)c3n(CCCC)c2c1 |  | > 100 |  |  | > 100 |  |  |  |  |  |  |  |  |  |  | 
14 | CCCCOc1ccc2c3ccnc(C)c3n(CCCc3ccccc3)c2c1 | 68.9 | 12.4 | 34.8 | 14 | 88.7 |  |  |  |  |  |  |  |  |  |  | 
15 | Cc1nccc2c3ccc(OCc4c(F)c(F)c(F)c(F)c4F)cc3n(CCCc3ccccc3)c12 |  | > 100 |  |  |  |  |  |  |  |  |  |  |  |  |  | 
16 | Cc1nccc2c3ccc(OCCCc4ccccc4)cc3n(CC(C)C)c12 | 19.5 | 27.7 | > 100 | 18.5 | 27.6 |  |  |  |  |  |  |  |  |  |  | 
17 | CCCCCCCCCCOc1ccc2c3ccnc(C)c3n(CC)c2c1 | 45.9 | 14.1 | > 100 | 15.2 | > 100 |  |  |  |  |  |  |  |  |  |  | 
18 | CCn1c2cc(OCc3ccccc3)ccc2c2cc[n+](Cc3ccccc3)c(C)c21 | 67.6 | 49.9 | 3.6 | 66.1 | 56.3 | 8.7 | 22.1 | 8.9 | 46.3 | 10.9 | 15.4 | 12.3 | 19.6 | 16.2 | 15.9 | 
19 | CCCCCCCCOc1ccc2c3ccnc(C)c3n(CCCC)c2c1 | 13.6 | 13.6 | > 100 | 15.4 | > 100 |  |  |  |  |  |  |  |  |  |  | 
20 | CCOc1ccc2c3cc[n+](Cc4ccccc4)c(C)c3n(CC)c2c1 |  |  |  |  |  | 4.6 | 23.4 | 6.4 | 19.8 | 10.2 | 9.6 | 6.8 | 11.2 | 15.2 | 7.8 | 
21 | Cc1nccc2c3ccc(OCC(C)C)cc3n(CC(C)C)c12 | 29.4 | 36.8 | 42.6 | 26.6 | 32.3 | 27.5 | 32.3 | 30.8 | 28.8 | 35.3 | 18.1 | 22.2 | 32.4 | 49.6 | 30.5 | 
22 | CCCCOc1ccc2c3ccnc(C)c3n(CC)c2c1 | 18.5 | 16.3 | 52.9 | 15.6 | 29.2 |  |  |  |  |  |  |  |  |  |  | 
23 | Cc1nccc2c3ccc(OCCCc4ccccc4)cc3n(CCCc3ccccc3)c12 | > 100 | 16.7 | > 100 | 19.8 | > 100 |  |  |  |  |  |  |  |  |  |  | 
24 | CCCCn1c2cc(OCc3c(F)c(F)c(F)c(F)c3F)ccc2c2ccnc(C)c21 | > 100 | 13.6 | > 100 | 18.3 | > 100 |  |  |  |  |  |  |  |  |  |  | 
25 | CCCCn1c2cc(OCC(C)C)ccc2c2ccnc(C)c21 | 21.6 | 15.3 | 25.6 | 23.4 | 40.7 | 19.4 | 17.4 | 4 | 15.9 | 20.1 | 14.4 | 18.4 | 30 | 32.3 | 30.5 | 
26 | CCCCn1c2cc(OCC(O)C(F)(F)F)ccc2c2ccnc(C)c21 (centres undefined) | 33.1 | > 100 | 62 | 96.4 | > 100 |  |  |  |  |  |  |  |  |  |  | 
